Results of several laboratories.
Each line is one published result; the experiments were not run side by side.

NC(=O)N1c2ccccc2C=Cc2ccccc21  half-life (metabolic stability; human, liver microsomes; 1 µM): > 180 min
CSc1nccc(C(=O)N[C@@H](CCC(=O)O)C(=O)N[C@@H](Cc2ccc3ccccc3c2)C(=O)N[C@@H](CC(C)C)C(=O)NC2CC2c2ccccc2)n1 (stereo partly shown)  half-life (metabolic stability; human, plasma): 2210 min
C=CS(=O)(=O)c1ccc(Nc2nc(OCC3CCCCC3)c3nc[nH]c3n2)cc1  MRT(0-t) (male BALB/c mouse, plasma; intravenous, 20 mg/kg, single dose): 42.6 min
CCOc1ccc(N(C)S(=O)(=O)c2cc(Cl)sc2C(=O)Nc2cc(Cl)cc(C(=O)O)c2)cc1OC  MRT(0-inf) (male C57BL/6 mouse, plasma; intraperitoneal, 10 mg/kg): 0.781 h
O=[N+]([O-])c1ccc(-c2ccc(O)cc2)c2cccnc12  MRT(0-inf) (male CD-1 mouse, plasma; intravenous, 1 mg/kg): 0.11 h
CCC(CC)COC(=O)[C@H](C)N[P@](=O)(OC[C@@H]1C[C@@H](O)[C@H](n2cnc3c(N)ncnc32)O1)Oc1ccccc1  half-life (metabolic stability; human, liver microsomes; 1 µM): 0.82 min
CCN1CCN(Cc2ccc(NC(=O)c3ccc(C)c(NC(=O)c4cncc(-c5cccs5)c4)c3)cc2C(F)(F)F)CC1  MRT (mouse, plasma; intraperitoneal, 15 mg/kg, single dose): 3.09 h
COc1cc(C(=O)OCCCN2CCCN(CCCOC(=O)c3cc(OC)c(OC)c(OC)c3)CC2)cc(OC)c1OC  MRT(0-inf) (male CD-1 mouse, brain; subcutaneous): 1.72 h
CCOC(=O)c1cc(Cl)cc(NC(=O)c2sc(Cl)cc2S(=O)(=O)N(C)c2ccc(OCC)c(OC)c2)c1  MRT(0-inf) (male C57BL/6 mouse, brain; intraperitoneal, 10 mg/kg): 3.28 h
CC(=O)O[C@@]12CO[C@@H]1C[C@H](O)[C@@]1(C)C(=O)[C@H](O)C3=C(C)[C@@H](OC(=O)[C@H](O)[C@@H](NC(=O)OC(C)(C)C)c4ccccc4)C[C@@](O)([C@@H](OC(=O)c4ccccc4)[C@H]21)C3(C)C  MRT (male Kunming mouse, liver; oral, 20 mg/kg): 5.7 h
